Results from ChEMBL document CHEMBL1124214, “Synthesis, binding studies, and structure-activity relationships of 1-aryl-and 2-aryl[1]benzopyranopyrazol-4-ones, central benzodiazepine receptor ligands” (J Med Chem, 1988).

Species on record: Bos taurus
Experiment: Percentage inhibition of [3H]flunitrazepam binding to benzodiazepine receptor of bovine brain membrane at 34 uM
Method in brief: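 Specific [3H]flunitrazepam binding (0.6 nM) to bovine brain membranes, 90 min at 0 °C in 50 mM Tris-HCl, triplicate incubations; test compound at 34 μM, EtOH vehicle unless noted. Filtration through GF/B, scintillation counting; 10 μM diazepam defines nonspecific binding. Percent inhibition as mean ± SEM of five determinations.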
Work on `O=c1oc2ccccc2c2c1c(-c1ccccc1)nn2-c1ccccc1` yielded an inhibition of 34%. `Cc1nn(-c2ccccc2Cl)c2c1c(=O)oc1ccccc12` gave an inhibition of 34%.

The molecules below were run against GABA-A receptor; anion channel (assay: Inhibition of [3H]flunitrazepam binding to benzodiazepine receptor in bovine brain membrane).
Assay type: cell membranes, Bos taurus
Method in brief: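 Bovine brain membranes (0.4-0.5 mg protein) incubated in triplicate with 0.6 nM [3H]flunitrazepam, 90 min at 0 °C, 50 mM Tris-HCl; compounds in EtOH unless noted. Rapid GF/B filtration, buffer wash, scintillation counting; nonspecific binding with 10 μM diazepam. IC50 from log-probit plots, mean ± SEM of seven determinations.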
Molecule `COc1cccc(-n2nc3c(c2C)c(=O)oc2ccccc23)c1` has an IC50 of 5000 nM. In the case of `Cc1nn(-c2ccc(N)cc2)c2c1c(=O)oc1ccccc12`, the IC50 is reported as 1300 nM. In the case of `Cc1nn(-c2cccc(N)c2)c2c1c(=O)oc1ccccc12`, the IC50 is reported as 3400 nM. `Cc1nn(-c2cccc(Cl)c2)c2c1c(=O)oc1ccccc12` gave an IC50 of 90 nM. `CNC1=Nc2ccc(Cl)cc2C(c2ccccc2)=[N+]([O-])C1` [CHLORDIAZEPOXIDE] showed an IC50 of 790 nM. For `Cc1nn(-c2ccccc2[N+](=O)[O-])c2c1c(=O)oc1ccccc12`, the IC50 was 43000 nM. With `Cc1nn(-c2ccc(Cl)cc2)c2c1c(=O)oc1ccccc12` the IC50 was 750 nM. For `Cc1nn(-c2cccc(Br)c2)c2c1c(=O)oc1ccccc12`, the IC50 was 100 nM. Molecule `Cc1nn(-c2ccccc2)c2c1c(=O)oc1ccccc12` has an IC50 of 300 nM. With `Cc1nn(-c2ccccc2N)c2c1c(=O)oc1ccccc12` the IC50 was 630 nM. `Cc1cc(C)cc(-n2nc(C)c3c(=O)oc4ccccc4c32)c1` gave an IC50 of 65 nM. With `COc1ccccc1-n1nc(C)c2c(=O)oc3ccccc3c21` the IC50 was 8000 nM. Molecule `Cc1c2c(=O)oc3ccccc3c2nn1-c1ccccc1` has an IC50 of 3100 nM. `Cc1ccccc1-n1nc(C)c2c(=O)oc3ccccc3c21` was tested, and the IC50 was 30000 nM. Work on `O=c1oc2ccccc2c2c1c(-c1ccccc1)nn2-c1ccccc1` yielded an IC50 of 16000 nM. `COc1cccc(-n2nc(C)c3c(=O)oc4ccccc4c32)c1` showed an IC50 of 750 nM. Work on `Cc1ccc(-n2nc(C)c3c(=O)oc4ccccc4c32)cc1` yielded an IC50 of 2000 nM. `Cc1cccc(-n2nc3c(c2C)c(=O)oc2ccccc23)c1` gave an IC50 of 3000 nM. `CN1C(=O)CN=C(c2ccccc2)c2cc(Cl)ccc21` [DIAZEPAM] showed an IC50 of 25 nM. `Cc1c2c(=O)oc3ccccc3c2nn1-c1cccc(Br)c1` was tested, and the IC50 was 25000 nM. Work on `Cc1nn(-c2cccc([N+](=O)[O-])c2)c2c1c(=O)oc1ccccc12` yielded an IC50 of 320 nM. Work on `Cc1nn(-c2ccccc2Cl)c2c1c(=O)oc1ccccc12` yielded an IC50 of 16000 nM. In the case of `COc1ccc(-n2nc(C)c3c(=O)oc4ccccc4c32)cc1`, the IC50 is reported as 700 nM. Work on `Cc1nn(-c2ccc([N+](=O)[O-])cc2)c2c1c(=O)oc1ccccc12` yielded an IC50 of 1000 nM. `Cc1cccc(-n2nc(C)c3c(=O)oc4ccccc4c32)c1` gave an IC50 of 280 nM.
